Data on 6 compounds can be found in ChEMBL document CHEMBL1127428, “Studies of the active conformation of a novel series of benzamide dopamine D2 agonists” (J Med Chem, 1994).

The nature of series [1]: (§1) Tested in vitro for intrinsic activity relative to quinpirole. It counts as […]. The method in brief: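 Human D2 receptor (long form) expressed by transfection in GH4C1 cells. Agonism was read as inhibition of forskolin-stimulated cAMP accumulation. Intrinsic activity was the maximal response expressed relative to the maximal response of the full D2 agonist quinpirole.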

Series [2] can be described thus: as §1. In outline: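 GH4C1 cells transfected with human D2 receptor (long form); agonism read as inhibition of forskolin-stimulated cAMP accumulation. Intrinsic activity = maximal response relative to the full D2 agonist quinpirole (set at 1.0).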
For series [3], the target named is D(2) dopamine receptor (Rattus norvegicus, UniProt P61169). In words: Binding affinity towards Dopamine D2 receptor from rat striatal membranes, using [3H]- spiperone as radioligand. The method in brief: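 Displacement of [3H]spiperone (0.2 nM, final) from rat striatal membranes; nonspecific binding defined with (+)-butaclamol (1 μM). Four to six concentrations, each run in triplicate; IC50 obtained by nonlinear regression.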

The target in series [4] is D(2) dopamine receptor (Homo sapiens, UniProt P14416). In words: In vitro inhibition of forskolin-stimulated cAMP accumulation in GH4C1 cells transfected with the human Dopamine D2 receptor. The format is functional, cell-based, GH4-C1.
The species entered for series [5] is Mus musculus. In words: Tested for the inhibition of Spontaneous locomotor activity. It counts as functional. The method in brief: (§2)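 Mice dosed ip, then immediately tested for 1 h of exploratory locomotion in darkened cylindrical photobeam chambers. Activity expressed as percent of vehicle-treated animals. ED50 (95% confidence range) derived from three to six doses, 6–18 animals per dose.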

Series [6] concerns Mus musculus. In words: Tested for the inhibition of Spontaneous locomotor activity; Not active, ED50 > 30 mg/kg. The format is functional, organism-based. Details: dose 30 mg/kg. The method in brief:
as §2

The source made the active and inactive calls. The calls are words filed in the database; no cut-off is given here. Bounds are passed on as bounds.

Sequence of D(2) dopamine receptor (Rattus norvegicus, UniProt P61169) (P61169 whole entry): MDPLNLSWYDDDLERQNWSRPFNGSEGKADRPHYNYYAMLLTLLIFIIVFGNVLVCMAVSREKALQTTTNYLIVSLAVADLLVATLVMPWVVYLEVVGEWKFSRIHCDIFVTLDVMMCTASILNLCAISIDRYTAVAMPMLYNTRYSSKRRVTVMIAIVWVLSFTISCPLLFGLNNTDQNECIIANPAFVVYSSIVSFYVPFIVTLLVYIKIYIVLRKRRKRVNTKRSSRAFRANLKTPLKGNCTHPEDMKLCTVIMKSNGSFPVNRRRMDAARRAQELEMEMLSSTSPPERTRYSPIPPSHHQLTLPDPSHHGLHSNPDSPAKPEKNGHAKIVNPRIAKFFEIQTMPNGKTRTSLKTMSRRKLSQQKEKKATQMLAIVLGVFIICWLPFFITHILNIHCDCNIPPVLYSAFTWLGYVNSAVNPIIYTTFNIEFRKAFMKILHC
Sequence of D(2) dopamine receptor (Homo sapiens, UniProt P14416) (P14416 whole entry): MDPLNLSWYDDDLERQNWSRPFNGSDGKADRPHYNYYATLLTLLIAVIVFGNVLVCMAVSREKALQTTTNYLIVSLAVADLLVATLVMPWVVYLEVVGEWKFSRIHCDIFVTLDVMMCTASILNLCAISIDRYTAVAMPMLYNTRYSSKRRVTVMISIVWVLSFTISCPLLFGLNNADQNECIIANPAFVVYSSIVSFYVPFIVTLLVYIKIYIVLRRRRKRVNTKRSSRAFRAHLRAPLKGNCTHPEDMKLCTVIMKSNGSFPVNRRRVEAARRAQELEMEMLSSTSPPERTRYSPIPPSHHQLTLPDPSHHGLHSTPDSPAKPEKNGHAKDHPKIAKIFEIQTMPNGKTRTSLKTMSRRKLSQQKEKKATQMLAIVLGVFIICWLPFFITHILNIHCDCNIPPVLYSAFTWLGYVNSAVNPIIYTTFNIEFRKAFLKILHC

For `CCCN1CCC[C@@H]2Cc3n[nH]cc3C[C@H]21` (single isomer, unassigned) [QUINPIROLE], the Intrinsic activity in series [1] stood at 1.

On to `O=C(N[C@H]1CC[C@H](CCN2CCN(c3ccccn3)CC2)CC1)c1ccccc1`, for which the Intrinsic activity in series [2] worked out at 0.83. This compound yielded an IC50 in series [3] of 443 nM. Also, the EC50 in series [4] was determined as 4.9 nM. Besides, the median effective dose (ED50) in series [5] came out at 0.16 mg/kg.

Take `O=C(N[C@H]1CC[C@H]2C[C@H](N3CCN(c4ccccn4)CC3)CC[C@@H]2C1)c1ccccc1`: the IC50 in series [3] was found to be 7100 nM. Further, in series [4], the EC50 was > 1000 nM. In series [6], the ED50 entry was “inactive”.

With `O=C(N[C@@H]1CC[C@H]2C[C@H](N3CCN(c4ccccn4)CC3)CC[C@@H]2C1)c1ccccc1`, the IC50 in series [3] was 5800 nM. The EC50 in series [4] was > 1000 nM. Besides, the ED50 in series [5] was 14.3 mg/kg.

As for `O=C(N[C@@H]1CC[C@H]2C[C@@H](N3CCN(c4ccccn4)CC3)CC[C@@H]2C1)c1ccccc1`, in series [2], the Intrinsic activity was determined as 0.98. Further, in series [3], the IC50 worked out at 72.7 nM. The EC50 in series [4] stood at 10.4 nM. The same compound had an ED50 in series [5] of 0.1 mg/kg.

In series [2], `O=C(N[C@H]1CC[C@H]2C[C@@H](N3CCN(c4ccccn4)CC3)CC[C@@H]2C1)c1ccccc1` returned an Intrinsic activity of 0.63. In series [3], this compound came in with an IC50 of 1100 nM. Further, in series [4], a half-maximal effect (EC50) was put at 240 nM. Further, the ED50 in series [5] is 6.9 mg/kg.
